Numbering of substitutions follows the chain as printed. A value given as a limit tells only on which side of the number the result lay.

Data set [1] in a line: Protein binding in human plasma at 20 uM after 5 hrs by LC/MS/MS analysis. The format is ADME, cell-free. As to conditions: read-out: PPB (converted). The essentials:
(§1)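 Compound at 20 μM incubated with plasma at 37°C for 5 h; percent bound to protein determined. Final DMSO 0.2%.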

Data set [2] in a line: Metabolic stability in rat liver microsomes assessed as parent compound remaining at 0.5 uM after 60 mins in presence of NADPH by LC/MS/MS analysis. The class given is ADME, Microsome. As to conditions: liver microsomes, read-out: Stability. Summed up: (§2)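 Compound at 0.5 μM incubated with liver microsomes at 37°C for 1 h; result given as percent remaining. Final DMSO 0.2%.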
(Microsomes from liver hold many membrane-bound enzymes, among them those of drug oxidation.)

Data set [3] concerns the target T1, Peroxisome proliferator-activated receptor alpha (Rattus norvegicus, UniProt P37230).
T1 sequence (P37230 whole entry): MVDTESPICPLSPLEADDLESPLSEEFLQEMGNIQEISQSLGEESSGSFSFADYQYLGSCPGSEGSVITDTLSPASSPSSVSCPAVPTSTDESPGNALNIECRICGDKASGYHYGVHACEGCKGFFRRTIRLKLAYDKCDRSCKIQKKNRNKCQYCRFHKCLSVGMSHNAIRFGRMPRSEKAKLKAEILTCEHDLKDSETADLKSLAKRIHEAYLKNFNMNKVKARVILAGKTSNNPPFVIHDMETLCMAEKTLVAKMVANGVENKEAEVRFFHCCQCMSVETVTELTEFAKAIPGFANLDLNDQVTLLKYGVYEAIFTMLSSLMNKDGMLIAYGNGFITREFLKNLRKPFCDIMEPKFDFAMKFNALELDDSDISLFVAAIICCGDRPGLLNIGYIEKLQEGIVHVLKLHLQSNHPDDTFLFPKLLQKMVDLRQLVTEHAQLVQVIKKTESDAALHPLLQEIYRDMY
As to the kind of experiment: Transactivation of rat GAL4-fused PPARalpha expressed in human HepG2 cells after 24 hrs by dual renilla-luciferase reporter gene assay. The format is cell-based. Summed up: (§3)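 HepG2 cells carried GAL4-fused human PPARγ or PPARδ, or mouse or rat PPARα, plus the 4xUAS-tk-luc reporter. Cells treated across a concentration range for 24 h. Luciferase normalized to Renilla activity and expressed as fold induction over vehicle, set as 1.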

Data set [4] addresses T2, Peroxisome proliferator-activated receptor alpha (Homo sapiens, UniProt Q07869).
T2 sequence (Q07869 whole entry): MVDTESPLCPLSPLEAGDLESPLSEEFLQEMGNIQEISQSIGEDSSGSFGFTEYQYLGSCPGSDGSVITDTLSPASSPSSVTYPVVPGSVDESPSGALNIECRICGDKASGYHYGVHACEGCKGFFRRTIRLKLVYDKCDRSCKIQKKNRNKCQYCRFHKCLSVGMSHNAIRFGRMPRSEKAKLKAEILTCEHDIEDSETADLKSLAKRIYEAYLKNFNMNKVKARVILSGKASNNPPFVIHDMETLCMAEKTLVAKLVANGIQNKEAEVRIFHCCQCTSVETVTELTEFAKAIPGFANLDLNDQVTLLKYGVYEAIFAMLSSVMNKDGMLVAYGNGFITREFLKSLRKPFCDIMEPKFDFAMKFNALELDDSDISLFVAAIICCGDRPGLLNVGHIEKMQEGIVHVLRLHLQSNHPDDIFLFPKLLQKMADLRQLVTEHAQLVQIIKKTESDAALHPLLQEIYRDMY
Description: Transactivation of human GAL4-fused PPARalpha LBD expressed in human HepG2 cells after 24 hrs by renilla luciferase reporter gene assay. The class given is cell-based.

Data set [5] is described as follows: Apparent permeability from apical to basolateral side in human Caco2 cells at 25 uM measured up to 2 hrs by LC/MS/MS analysis. The class given is ADME, cell-based. As to conditions: Caco-2. The essentials: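 Caco-2 monolayers; permeability measured apical-to-basolateral (A–B) at 25 μM compound, reported as ×10⁻⁶ cm/s.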
Background: Caco-2 monolayers are a common model of the intestinal barrier.

The target of data set [6] is T3, Peroxisome proliferator-activated receptor alpha (Mus musculus, UniProt P23204).
T3 sequence (P23204 whole entry): T1 sequence (P37230 whole entry) with L41I, S50G, A85V, V86I, T88A, N96S, A135V, A207G, N265D
Description: Transactivation of mouse GAL4-fused PPARalpha expressed in human HepG2 cells after 24 hrs by dual renilla-luciferase reporter gene assay. The format is cell-based. The essentials:
as §3

Data set [7] in a line: Solubility of the compound in pH 7.4 PBS at 100 uM incubated for 10 mins under shaking condition by HPLC analysis. The format is physicochemical. The essentials: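 Aqueous solubility determined in PBS, pH 7.4; reported in μM.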
Data set [8] is described as follows: Metabolic stability in human liver microsomes assessed as parent compound remaining at 0.5 uM after 60 mins in presence of NADPH by LC/MS/MS analysis. The conditions noted are these: liver microsomes, read-out: Stability. The format is ADME, Microsome. The essentials: as §2
For data set [9], the target named is Peroxisome proliferator-activated receptor alpha (Homo sapiens) (UniProt Q07869). Description: Displacement of fluormone pan-PPAR green from GST-tagged human PPARalpha ligand binding domain after 3 hrs by TR-FRET assay.
Data set [10] is described as follows: Effect on cyclophilinA expression in human FLC4 cells after 48 hrs by SYBR green dye-based RT-PCR analysis. The format is ADME, cell-based.
The nature of data set [11]: Protein binding in rat plasma at 20 uM after 5 hrs by LC/MS/MS analysis. The format is ADME, cell-free. The conditions noted are these: read-out: PPB. Summed up: as §1

Turning to `Cc1cc(C(=O)O)c2c(C(C)C)nn(-c3ccc(Cl)cc3)c2n1`, the fraction unbound at 5 h, 20 µM in data set [1] was 0.003; in data set [11], 0.01. The remaining at 1 h, 0.5 µM in data set [2] worked out at 87%; in data set [8], 91%. Also, the values for the concentration for a half-maximal effect (EC50) in data set [3], in data set [4] and in data set [6] were 15.9 µM, 0.66 µM and 11.3 µM, respectively. Moreover, the Papp A→B at 2 h, 25 µM in data set [5] was 51.8 ×10⁻⁶ cm/s. The compound further gave a solubility at 10 min, 100 µM in data set [7] of more than 95 µM. For the same compound, the IC50 in [9] came to 4.48 µM. Besides, the Activity result in [10] is recorded as “Non-Toxic”.

In general, EC50 refers to the midpoint of the concentration-response curve. High values mean a need for much substance, low ones an effect from little substance. The Papp A→B is how fast a substance crosses the layer from the apical side. One may read the solubility as how much of the substance goes into solution per volume. Read a high solubility as a readily soluble substance. As usually defined, the IC50 is the concentration needed to halve the response being measured. Lower therefore signals greater potency in that assay.
